Screens (PubChem)
An excerpt weighted towards active compounds, which were near 3% of everything screened.
esBAF inh – SWI/SNF esBAF complex inhibition. hit rate 2% among 350,000. mouse ES cells, Bmi1-luciferase knock-in reporter, 24 h; 100% = twice the neutral-well signal. reporter increase, % at 12.5 µM; in the data active = activation above about 40%; inconclusive = no clear call, values can overlap the other calls;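 also: 0% = median of the plate's neutral control wells and 100% = double that signal; a rise in the Bmi1 reporter signal indicates esBAF inhibition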
MITF act – activators of MITF-driven TRPM1 promoter activity in SK-MEL-5 cells | SK-MEL-5 TRPM1-promoter luciferase, 24 h; % of positive control, neutral wells = 0 | AID 588334 | hit rate 0.75% among 300,000 | activation, % at 12.5 µM;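 active = mean activation of at least 80% with every replicate also reaching 80%; inconclusive = mean reaches 80% but some replicate falls short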;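 also: 0% = neutral control wells and 100% = parthenolide positive control wells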
Xi reactivation – X-chromosome reactivation activator. XiGFP mouse fibroblasts, % GFP-positive cells imaging, 3 d; cells co-treated with 5-aza-dC sensitizer; scaled so ellipticine positive control = 100%. activation, % at 7.58 µM. hit rate 0.055% among 360,000;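 active = mean normalized replicate activation at least 10% and every replicate at or above 10%; inconclusive = only one of the two criteria met; inactive = mean below 10% and not all replicates reach 10%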;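 also: 0% = median of on-plate neutral control wells and 100% = ellipticine 6 µM median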
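Schedule: 3 d treatment, 15 min room-temperature fixation; system: 68-5-11 XiGFP fibroblast line; buffer or medium: DMEM plus 5-aza-dC sensitizer; control set: ellipticine 6 µM positive control; compound: one concentration, pinned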
CASP6 VEID inh – inhibitors of human caspase-6 | P55212 | purified caspase-6, Z-VEID-R110 cleavage fluorescence | inhibition, % at 12.5 µM | hit rate 0.53% among 350,000 | AID 686996;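 active = mean inhibition across replicates at least about 35%, with every replicate also reaching that limit, limit read from the data; inconclusive = only one of the two criteria met; inactive = neither criterion met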;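 also: 0% = median of neutral control wells and 100% = no fluorescence left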
Target sequence (P55212 24-179 limits assumed): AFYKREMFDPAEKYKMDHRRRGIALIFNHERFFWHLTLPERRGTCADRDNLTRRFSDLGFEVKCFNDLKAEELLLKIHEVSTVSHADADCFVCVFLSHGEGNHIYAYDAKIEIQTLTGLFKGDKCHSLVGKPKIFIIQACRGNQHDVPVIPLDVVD
Target sequence (P55212 194-293 limits assumed): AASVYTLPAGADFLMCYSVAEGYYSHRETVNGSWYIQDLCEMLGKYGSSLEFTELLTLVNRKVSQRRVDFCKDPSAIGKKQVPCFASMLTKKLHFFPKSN
Wnt bcat act – Wnt/beta-catenin pathway activation. hit rate 1.2% among 300,000. activation, % at 9.35 µM. Wnt/beta-catenin reporter cell assay, activator, plate reader; in the data active = activation above about 30%, passing the limit was not always enough; inconclusive = no clear call, values can overlap the other calls;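 also: 0% = neutral control wells and 100% = positive control wells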
NSD2 HMT inh – NSD2 (human) methyltransferase inhibition; O96028; NSD2 peptide methylation, AlphaScreen, 120 min; inhibition, % at 12.5 µM; hit rate 0.54% among 310,000; AID 743445; in the data active = inhibition above about 50%
* hit, by the source's call; u = inconclusive; x = no result shown.

SMILES	esBAF inh	MITF act	Xi reactivation	CASP6 VEID inh	Wnt bcat act	NSD2 HMT inh
O=C(O)c1cccc(N2C(=O)C3CC=CCC3C2=O)c1 (stereo not drawn)	4	7	x	x	2	31
Cc1nc(C(=O)Nc2ccccc2)sc1C1(C)CC(c2cccnc2)=NO1 (stereo not drawn)	46*	53	0	2	22	x
CC1CCN(C(=O)Cn2cc(C(F)(F)F)ccc2=O)c2ccccc2S1 (stereo not drawn)	-1	4	0	70*	5	0
Cc1ccnc(NC(=O)C2CC(=O)N(Cc3ccccc3)C2)c1 (stereo not drawn)	24	90*	0	0	u	-6
O=C1C2C3C=CC(C2C(=O)N1c1nccs1)C1C(=O)N(c2nccs2)C(=O)C31 (stereo not drawn)	-8	0	0	9	-1	-3
O=C(c1cccc(F)c1)N1CC2(C1)[C@H](c1ccccc1)[C@@H](CO)N2C(=O)C1CCC1	x	x	0	1	x	x
COc1ccc(C(=O)NCCn2cc(SCC(=O)N3CCOCC3)c3ccccc32)cc1	42*	0	x	0	x	-1
O=C(c1ccc(F)cc1)N1CCCCN2[C@H](CO)[C@H](c3ccc(C#CC4(O)CCCC4)cc3)[C@@H]2C1	x	x	0	1	x	x
Cc1ccc(C)n1-c1cc([N+](=O)[O-])ccc1-n1ccnc1	0	x	0	2	5	3
C[C@@H]1CN([C@H](C)CO)C(=O)Cc2cc(NC(=O)Cc3ccccc3)ccc2O[C@@H]1CN(C)Cc1ccc(Oc2ccccc2)cc1	2	x	0	0	x	x
CCCC(=O)n1nc(-c2cccnc2)nc1NCc1ccc(OC)cc1	x	9	0	39*	1	-9
CO[C@H]1CN(C)C(=O)c2ccc(NC(C)=O)cc2OC[C@H](C)N(C(=O)C2CC2)C[C@@H]1C	x	x	0	2	x	x
C[C@@H]1CN([C@@H](C)CO)C(=O)c2cc(NC(=O)NC3CCCCC3)ccc2O[C@@H](C)CCCCO[C@@H]1CN(C)C(=O)Cc1ccccc1	5	x	-1	x	x	x
Cc1ccc(NC(=O)c2ccc([N+](=O)[O-])o2)cc1S(=O)(=O)N1CCOCC1	x	-83	0	41*	x	10
CO[C@@H]1CN(C)C(=O)c2ccc(NC(C)=O)cc2OC[C@@H](C)N(CC2CCCCC2)C[C@H]1C	x	x	0	x	x	x
C[C@@H]1CN([C@H](C)CO)C(=O)c2cc(NC(=O)Nc3ccc4c(c3)OCO4)ccc2O[C@@H](C)CCCCO[C@@H]1CN(C)S(=O)(=O)c1cn(C)cn1	68*	x	-1	2	x	x
CC(=O)c1ccc(Nc2nc(C)cc(C)n2)cc1	50*	66	0	0	22	-2
Cc1ccc(S(=O)(=O)N(C)C[C@@H]2OCCCC[C@H](C)Oc3ccc(NC(=O)Nc4c(C)noc4C)cc3C(=O)N([C@@H](C)CO)C[C@H]2C)cc1	-1	x	0	-2	x	x
CC(=O)c1sc2nc(-c3ccco3)ccc2c1N	x	x	0	64*	-6	-1
CCCN1[C@H](C(=O)OC)[C@@H](CO)[C@@H]2Cn3c(ccc(-c4cccnc4)c3=O)[C@@H]21	x	x	0	4	x	x
COc1ccc(OC)c(/C=N/N(C)c2ccccc2)c1	73*	96*	x	x	x	0
COc1ccc(-c2nc(-c3cccc(C)c3)no2)cc1OC	46*	38	x	-1	17	2
Cc1ccc2c(c1)COc1c3ccc(C(=O)N[C@@H](C)CO)cc3nn1-2	62*	77	0	-2	18	x
COc1ccc(NC(=O)Nc2ccc3c(c2)C(=O)N([C@H](C)CO)C[C@H](C)[C@@H](CN(C)S(=O)(=O)c2c(C)noc2C)O3)cc1	x	x	0	x	x	x
O=C(C[C@@H]1CC[C@@H]2[C@H](COC[C@H](O)CN2C(=O)c2cccnc2)O1)NCc1ccc(Cl)cc1	2	x	0	-1	x	x
SMILES	esBAF inh	MITF act	Xi reactivation	CASP6 VEID inh	Wnt bcat act	NSD2 HMT inh
O=C(CSC1CCc2ccccc21)NN=Cc1ccco1 (stereo not drawn)	x	x	0	-1	-3	-1
O=C(Nc1cccc(Cl)c1)N1CCCCCC1	28	1	0	1	5	0
Nc1ccc2c(c1)C/C(=C/c1ccco1)C2=O	x	55	0	x	66*	-1
COc1cccc(OCc2cc(C(=O)N(C)Cc3nccn3C)no2)c1	69*	u	0	5	29	-1
O=C(/C=C/c1ccccc1)N1CCN(C(=O)c2ccco2)CC1	-3	10	x	x	x	2
O=C(CCSc1ccc(Cl)cc1)N1CCOCC1	42*	x	x	x	25	-3
O=C(/C=C/c1ccco1)Nc1ccc2c(c1)OCO2	x	92*	1	2	33*	1
Cc1cc(NC(=O)c2sc3ccccc3c2O)no1	29	10	0	2	34*	0
